Activity calls are given as the source filed them. The calls are words filed in the database; no cut-off is given here.
Key:
[1] = tested on: U-937; experiment: Effect on SAHA-induced DNA damage in p53 null human U937 cells assessed as increase in gammaH2AX expression level by measuring ratio of gammaH2AX to beta-actin level at 2 uM after 24 hrs by Western blot analysis relative to control; assay type: functional
Outline: (§1)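 U937 cells treated 24 h, alone or PL+SAHA. Whole-cell lysates (protease/phosphatase inhibitors) immunoblotted for γH2AX, CHK1, RAD51, Bim and XIAP. Band densitometry normalised to β-actin, then expressed as fold change relative to the untreated control.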

[2] = tested on: U-937; experiment: Induction of apoptosis in p53 null human U937 cells at 2 uM preincubated with NAC for 3 hrs followed by compound addition measured after 24 hrs in presence of SAHA by annexin V-FITC/PI staining based flow cytometry; assay type: functional, cell-based
Outline: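 U937 cells preincubated 3 h with 3 mM NAC or vehicle and washed with PBS to remove excess NAC. Then drug alone or with SAHA for 24 h. Apoptosis scored as % Annexin V+ by Annexin V-FITC/PI flow cytometry; vehicle DMSO < 0.1% v/v.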

[3] = tested on: HL-60; experiment: Antiproliferative activity against Ara-C resistant human HL60 cells after 72 hrs in presence of SAHA by MTT assay; assay type: functional, cell-based; conditions: HL-60, 72 h
Outline: (§2)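 AML cell lines grown in RPMI 1640 with 10% FBS (20% for MOLM-13), 2 mM L-glutamine and penicillin/streptomycin at 37 °C, 5% CO2. Ara-C-resistant HL-60 and CMK sublines came from stepwise cytarabine selection and were kept in 600 nM or 300 nM cytarabine respectively. Cells were treated 72 h. MTT 0.05 mg/mL, 3 h at 37 °C, DMSO solubilization, absorbance at 570 nm. IC50 given ± SEM.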

[4] = tested on: U-937; experiment: Effect on SAHA-induced DNA damage in p53 null human U937 cells assessed as decrease in Rad51 expression level by measuring ratio of Rad51 to beta-actin level at 2 uM after 24 hrs by Western blot analysis relative to control; assay type: functional; outline: as §1
[5] = tested on: U-937; experiment: Induction of cell death in p53 null human U937 cells at 1 to 4 uM after 24 hrs by annexin V-FITC/PI staining based flow cytometry; assay type: functional
Outline: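 Human U937 AML cells (p53 null) in RPMI 1640 with 10% FBS, 2 mM L-glutamine, penicillin/streptomycin, 37 °C, 5% CO2. Exposed 24 h to compound alone or with SAHA; vehicle DMSO < 0.1% v/v. Annexin V-FITC/PI staining and flow cytometry, reported as % Annexin V+ cells. Three independent experiments in triplicate; one representative shown. EC50 taken as concentration giving 50% Annexin V+ cells versus vehicle.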

[6] = tested on: MOLM-13; experiment: Induction of apoptosis in human MOLM13 cells harboring wild type p53/FLT3-ITD mutant at 1 uM after 24 hrs in presence of SAHA by annexin V-FITC/PI staining based flow cytometry; assay type: functional
Outline: (§3)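 Cells treated 24 h, single agents or SAHA+PL at 1:1 (each drug at the stated concentration). Annexin V-FITC/PI kit staining, then flow cytometry, reported as % Annexin V+ cells. Three independent experiments in triplicate, with data from one representative experiment. DMSO <0.1% vehicle control.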

[7] = tested on: U-937; experiment: Effect on SAHA-induced apoptosis in p53 null human U937 cells assessed as increase in Bim EL expression level by measuring ratio of Bim EL to beta-actin level at 2 uM after 24 hrs by Western blot analysis relative to control; assay type: functional; outline: as §1
[8] = tested on: U-937; experiment: Antiproliferative activity against p53 null human U937 cells after 72 hrs in presence of SAHA by MTT assay; assay type: functional, cell-based; conditions: U-937, 72 h; outline: as §2
[9] = tested on: U-937; experiment: Effect on SAHA-induced apoptosis in p53 null human U937 cells assessed as decrease in XIAP expression level by measuring ratio of XIAP to beta-actin level at 2 uM after 24 hrs by Western blot analysis relative to control; assay type: functional; outline: as §1
[10] = tested on: MOLM-13; experiment: Induction of apoptosis in human MOLM13 cells harboring wild type p53/FLT3-ITD mutant at 2 uM after 24 hrs in presence of SAHA by annexin V-FITC/PI staining based flow cytometry; assay type: functional; outline: as §3
[11] = tested on: MOLM-13; experiment: Induction of apoptosis in human MOLM13 cells harboring wild type p53/FLT3-ITD mutant at 4 uM after 24 hrs in presence of SAHA by annexin V-FITC/PI staining based flow cytometry; assay type: functional; outline: as §3
[12] = tested on: CMK; experiment: Antiproliferative activity against human CMK cells after 72 hrs in presence of SAHA by MTT assay; assay type: functional, cell-based; outline: as §2
[13] = tested on: MOLM-13; experiment: Induction of cell death in human MOLM13 cells harboring wild type p53/FLT3-ITD mutant assessed as combination index at 1 to 4 uM after 24 hrs in presence of SAHA by annexin V-FITC/PI staining based flow cytometry; assay type: functional
Outline: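 Cells given SAHA and PL alone or together at 1:1 ratio for 24 h, then Annexin V-FITC/PI staining and flow cytometry. Combination index computed from the % Annexin V+ data; CI < 1 synergistic, = 1 additive, > 1 antagonistic. Triplicates, three independent experiments.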

[14] = tested on: MOLM-13; experiment: Induction of cell death in human MOLM13 cells harboring wild type p53/FLT3-ITD mutant after 24 hrs by annexin V-FITC/PI staining based flow cytometry; assay type: functional
Outline: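 MOLM-13 (p53 wt, FLT3-ITD) kept in RPMI 1640 with 20% FBS, 2 mM L-glutamine, penicillin/streptomycin, 37 °C, 5% CO2. Treated 24 h; vehicle DMSO < 0.1% v/v. Annexin V-FITC/PI flow cytometry, % Annexin V+ cells. Three independent experiments in triplicate; one representative shown. EC50 is the concentration giving 50% Annexin V+ cells relative to vehicle.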

[15] = tested on: MOLM-13; experiment: Induction of apoptosis in human MOLM13 cells harboring wild type p53/FLT3-ITD mutant at 4 uM after 24 hrs by annexin V-FITC/PI staining based flow cytometry; assay type: functional; outline: as §3
[16] = tested on: U-937; experiment: Cytotoxicity against p53 null human U937 cells assessed as decrease in cell viability at 0.5 to 5 uM after 24 hrs by MTT assay; assay type: functional, cell-based
Outline: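 MCF-10A (DMEM/F12, 5% horse serum, hydrocortisone, cholera toxin, insulin, EGF) and U937 (RPMI 1640, 10% FBS) were exposed to 0.5–5 μM, alone or PL+SAHA 1:1, for 24 h. MTT 0.05 mg/mL, 3 h at 37 °C, DMSO solubilization, A570. Viability given as mean ± SD of four to six independent experiments. DMSO <0.1% vehicle control.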

[17] = Chemical stability of the compound in pH 7.4 phosphate buffer at 50 uM incubated up to 4 hrs in absence of GSH by HPLC analysis; assay type: physicochemical; conditions: pH 7.4, 4 h
Outline: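 Compound at 50 μM incubated with or without 5 mM GSH in phosphate buffer pH 7.4 at 37 °C for up to 4 h. Mixtures analysed by HPLC with water/0.1% formic acid/10% methanol versus 0.1% formic acid in acetonitrile, 0.5 mL/min, 10–80% B gradient over 18 min.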

[18] = tested on: U-937; experiment: Induction of apoptosis in p53 null human U937 cells at 0.25 uM after 24 hrs by annexin V-FITC/PI staining based flow cytometry; assay type: functional; outline: as §3
[19] = Stability of the compound in human U937 cell lysate at 50 uM incubated for 1.5 hrs in presence of GSH by HPLC analysis; assay type: ADME, cell-based; conditions: u-937, 1.5 h

SMILES | Ratio [1] | Activity [2] | IC50 [3] [nM] | Ratio [4] | Activity [5] | Activity [6] [%] | Ratio [7] | IC50 [8] [nM] | Ratio [9] | Activity [10] [%] | Activity [11] [%] | IC50 [12] [nM] | CI [13] | Activity [14] | Activity [15] [%] | Activity [16] | Stability [17] | Activity [18] | Stability [19]
COc1cc(/C=C/C(=O)N2CCC=CC2=O)cc(OC)c1OC [PIPLARTINE] | 4.1 | inactive | 1130 | 0.9 | Active | 8 | 1.8 | 767 | 0.6 | 53.6 | 77.5 | 613 | <=1.1 |  |  |  |  |  | 
COc1cc(/C=C/C(=O)N2CCC=CC2=O)cc(OC)c1OCCCCCCC(=O)NO |  |  |  |  |  |  |  |  |  |  |  |  |  | Dose-dependent effect | 80.3 | Active | Stable | inactive | Unstable

Reference: ChEMBL document CHEMBL4000155, “Synthesis and Antileukemic Activities of Piperlongumine and HDAC Inhibitor Hybrids against Acute Myeloid Leukemia Cells” (J Med Chem, 2016)
